Test results as given in BindingDB's records for doi:10.1016/j.ejmech.2020.112062 (Mansoura University, 2020).

Target: Transcription factor p65 (Human, UniProt Q04206)
Experiment: Inhibition of NFkappaB p65 in human RPMI-8226 cells incubated for 2 hrs by ELISA
In short: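 Target levels measured by ELISA kits in RPMI-8226 cells. Cells were seeded and grown 24 h at 37 °C, then exposed 72 h to a semi-log series of concentrations. Sample was incubated 2 h at 37 °C, followed by detection reagents A and B (1 h each), TMB substrate and stop solution, with OD read at 450 nm. IC50 was taken from sigmoidal dose-response nonlinear regression of % activity.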

Transcription factor p65, sequence (Q04206 whole entry): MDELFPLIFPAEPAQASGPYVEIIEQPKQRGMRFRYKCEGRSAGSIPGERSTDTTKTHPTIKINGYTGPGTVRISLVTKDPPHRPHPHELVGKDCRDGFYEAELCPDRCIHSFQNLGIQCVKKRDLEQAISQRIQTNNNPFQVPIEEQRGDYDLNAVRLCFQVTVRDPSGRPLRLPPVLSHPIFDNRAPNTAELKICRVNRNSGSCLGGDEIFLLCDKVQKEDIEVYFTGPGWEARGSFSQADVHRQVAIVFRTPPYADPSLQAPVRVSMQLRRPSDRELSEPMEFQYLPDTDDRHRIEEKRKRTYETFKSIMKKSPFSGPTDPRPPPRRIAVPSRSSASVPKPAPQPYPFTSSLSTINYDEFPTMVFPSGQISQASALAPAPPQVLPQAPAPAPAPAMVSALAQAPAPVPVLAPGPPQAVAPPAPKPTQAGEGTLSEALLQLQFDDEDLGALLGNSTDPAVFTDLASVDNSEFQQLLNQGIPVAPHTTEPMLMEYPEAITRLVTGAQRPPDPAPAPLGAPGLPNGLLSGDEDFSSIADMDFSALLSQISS

IC50	SMILES
134 nM	COc1ccc(/C=C/C(=O)c2nnn(-c3ccc(Cl)cc3)c2C)cc1OC
55 nM	COc1cc2ncnc(Nc3ccc(F)c(Cl)c3)c2cc1OCCCN1CCOCC1 [ZD1839]
